Experimental data: ChEMBL document CHEMBL4689842, “EUbOPEN Chemogenomics Library wave 1” (2021)

System: U2OS
Experiment: Multiplex assay against U2OS
Format: toxicity, cell-based
Conditions: human
In short: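 Phenotypes for tubulin, mitochondrial mass and membrane permeability are expressed as per cents of healthy-nucleus cells. Cells were stained live at seeding with Hoechst33342, BioTracker Green Microtubule Cytoskeleton Dye, MitoTracker Red and Annexin V Alexa Fluor 680, then imaged after compound addition on a CQ1 microscope at 37°C and 5% CO2. Machine-learning gating in CellPathfinder separated Hoechst high-intensity objects from normal cells, divided normal cells by nuclear state (healthy, pyknosed, fragmented) and divided pyknosed cells into mitotic or apoptotic.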

[1] = 12 h, 1 µM, compound concentration 1 uM, replicate 1
[2] = 12 h, 1 µM, compound concentration 1 uM, replicate 2
[3] = 12 h, 10 µM, compound concentration 10 uM, replicate 1
[4] = 12 h, 10 µM, compound concentration 10 uM, replicate 2
[5] = 24 h, 1 µM, compound concentration 1 uM, replicate 1
[6] = 24 h, 1 µM, compound concentration 1 uM, replicate 2
[7] = 24 h, 10 µM, compound concentration 10 uM, replicate 1
[8] = 24 h, 10 µM, compound concentration 10 uM, replicate 2
[9] = 48 h, 1 µM, compound concentration 1 uM, replicate 1
[10] = 48 h, 1 µM, compound concentration 1 uM, replicate 2
[11] = 48 h, 10 µM, compound concentration 10 uM, replicate 1
[12] = 48 h, 10 µM, compound concentration 10 uM, replicate 2

Compound: CCN1CCN(Cc2ccc(Nc3ncc(F)c(-c4cc(F)c5nc(C)n(C(C)C)c5c4)n3)nc2)CC1.CS(=O)(=O)O
- Population Apoptotic (%) [1]: 46%
- Population Fragmented Nuclei (%) [1]: 18%
- Population Healthy Nuclei (%) [1]: 63%
- Population Hoechst High Intensity Objects (%) [1]: 8%
- Population Membrane Permeable-Phenotype (%) [1]: 4%
- Population Mitochondria Different-Phenotype (%) [1]: 92%
- Population Mitotic Cells (%) [1]: 53%
- Population Normal (%) [1]: 91%
- Population Pyknosed Nuclei (%) [1]: 17%
- Population Tubulin-Different-Phenotype (%) [1]: 91%
- Total Cell Count [1]: 160
- Population Apoptotic (%) [2]: 40%
- Population Fragmented Nuclei (%) [2]: 17%
- Population Healthy Nuclei (%) [2]: 67%
- Population Hoechst High Intensity Objects (%) [2]: 6%
- Population Membrane Permeable-Phenotype (%) [2]: 8%
- Population Mitochondria Different-Phenotype (%) [2]: 91%
- Population Mitotic Cells (%) [2]: 60%
- Population Normal (%) [2]: 93%
- Population Pyknosed Nuclei (%) [2]: 14%
- Population Tubulin-Different-Phenotype (%) [2]: 97%
- Total Cell Count [2]: 73
- Population Apoptotic (%) [3]: 82%
- Population Fragmented Nuclei (%) [3]: 35%
- Population Healthy Nuclei (%) [3]: 29%
- Population Hoechst High Intensity Objects (%) [3]: 5%
- Population Membrane Permeable-Phenotype (%) [3]: 66%
- Population Mitochondria Different-Phenotype (%) [3]: 100%
- Population Mitotic Cells (%) [3]: 18%
- Population Normal (%) [3]: 94%
- Population Pyknosed Nuclei (%) [3]: 35%
- Total Cell Count [3]: 151
- Population Apoptotic (%) [4]: 83%
- Population Fragmented Nuclei (%) [4]: 32%
- Population Healthy Nuclei (%) [4]: 22%
- Population Hoechst High Intensity Objects (%) [4]: 9%
- Population Membrane Permeable-Phenotype (%) [4]: 88%
- Population Mitochondria Different-Phenotype (%) [4]: 94%
- Population Mitotic Cells (%) [4]: 16%
- Population Normal (%) [4]: 90%
- Population Pyknosed Nuclei (%) [4]: 45%
- Population Tubulin-Different-Phenotype (%) [4]: 100%
- Total Cell Count [4]: 88
- Population Apoptotic (%) [5]: 53%
- Population Fragmented Nuclei (%) [5]: 19%
- Population Healthy Nuclei (%) [5]: 59%
- Population Hoechst High Intensity Objects (%) [5]: 8%
- Population Membrane Permeable-Phenotype (%) [5]: 10%
- Population Mitochondria Different-Phenotype (%) [5]: 91%
- Population Mitotic Cells (%) [5]: 46%
- Population Normal (%) [5]: 91%
- Population Pyknosed Nuclei (%) [5]: 20%
- Population Tubulin-Different-Phenotype (%) [5]: 89%
- Total Cell Count [5]: 171
- Population Apoptotic (%) [6]: 58%
- Population Fragmented Nuclei (%) [6]: 20%
- Population Healthy Nuclei (%) [6]: 61%
- Population Hoechst High Intensity Objects (%) [6]: 10%
- Population Membrane Permeable-Phenotype (%) [6]: 21%
- Population Mitochondria Different-Phenotype (%) [6]: 85%
- Population Mitotic Cells (%) [6]: 41%
- Population Normal (%) [6]: 89%
- Population Pyknosed Nuclei (%) [6]: 17%
- Population Tubulin-Different-Phenotype (%) [6]: 87%
- Total Cell Count [6]: 75
- Population Apoptotic (%) [7]: 96%
- Population Fragmented Nuclei (%) [7]: 41%
- Population Healthy Nuclei (%) [7]: 8%
- Population Hoechst High Intensity Objects (%) [7]: 8%
- Population Membrane Permeable-Phenotype (%) [7]: 72%
- Population Mitochondria Different-Phenotype (%) [7]: 90%
- Population Mitotic Cells (%) [7]: 3%
- Population Normal (%) [7]: 91%
- Population Pyknosed Nuclei (%) [7]: 49%
- Population Tubulin-Different-Phenotype (%) [7]: 90%
- Total Cell Count [7]: 135
- Population Apoptotic (%) [8]: 97%
- Population Fragmented Nuclei (%) [8]: 27%
- Population Healthy Nuclei (%) [8]: 13%
- Population Hoechst High Intensity Objects (%) [8]: 20%
- Population Membrane Permeable-Phenotype (%) [8]: 100%
- Population Mitochondria Different-Phenotype (%) [8]: 87%
- Population Mitotic Cells (%) [8]: 2%
- Population Normal (%) [8]: 79%
- Population Pyknosed Nuclei (%) [8]: 59%
- Population Tubulin-Different-Phenotype (%) [8]: 100%
- Total Cell Count [8]: 74
- Population Apoptotic (%) [9]: 55%
- Population Fragmented Nuclei (%) [9]: 26%
- Population Membrane Permeable-Phenotype (%) [9]: 18%
- Population Mitochondria Different-Phenotype (%) [9]: 82%
- Population Mitotic Cells (%) [9]: 44%
- Population Pyknosed Nuclei (%) [9]: 21%
- Population Tubulin-Different-Phenotype (%) [9]: 79%
- Total Cell Count [9]: 215
- Population Apoptotic (%) [10]: 64%
- Population Fragmented Nuclei (%) [10]: 25%
- Population Healthy Nuclei (%) [10]: 51%
- Population Hoechst High Intensity Objects (%) [10]: 8%
- Population Membrane Permeable-Phenotype (%) [10]: 31%
- Population Mitochondria Different-Phenotype (%) [10]: 71%
- Population Mitotic Cells (%) [10]: 35%
- Population Normal (%) [10]: 91%
- Population Pyknosed Nuclei (%) [10]: 22%
- Population Tubulin-Different-Phenotype (%) [10]: 84%
- Total Cell Count [10]: 81
- Population Apoptotic (%) [11]: 98%
- Population Fragmented Nuclei (%) [11]: 43%
- Population Healthy Nuclei (%) [11]: 2%
- Population Hoechst High Intensity Objects (%) [11]: 15%
- Population Membrane Permeable-Phenotype (%) [11]: 100%
- Population Mitochondria Different-Phenotype (%) [11]: 100%
- Population Mitotic Cells (%) [11]: 1%
- Population Normal (%) [11]: 84%
- Population Pyknosed Nuclei (%) [11]: 53%
- Population Tubulin-Different-Phenotype (%) [11]: 100%
- Total Cell Count [11]: 137
- Population Apoptotic (%) [12]: 100%
- Population Fragmented Nuclei (%) [12]: 17%
- Population Healthy Nuclei (%) [12]: 45%
- Population Hoechst High Intensity Objects (%) [12]: 34%
- Population Mitochondria Different-Phenotype (%) [12]: 95%
- Population Mitotic Cells (%) [12]: 0%
- Population Normal (%) [12]: 65%
- Population Pyknosed Nuclei (%) [12]: 36%
- Population Tubulin-Different-Phenotype (%) [12]: 95%
- Total Cell Count [12]: 70
